Test results reported in PubChem BioAssay.
Calls of active or inactive are those of the source.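 Rule for the calls, unless noted: active = Her2 level under about 52% in both replicate screens, with viability over 70% of control (limit read from the data); inconclusive = Her2 under the limit in one screen only, or viability under 70%; inactive = Her2 level above the set limit.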

How the values were obtained:
[1] = reducers of endogenous Her2 protein level, primary screen, SKBR3 breast tumor cells, AlphaScreen, ATP viability (AID 461); settings: 18-24 h, measured here: SKBR3 viability, ATP luminescence, at 10 µM;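 for Her2 level: lower value means less Her2 protein in the cells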;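 for viability: percent of carrier control wells set as 100% viability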
[2] = biological target: Receptor tyrosine-protein kinase erbB-2 (Homo sapiens) (UniProt P04626); assay: as above; settings: 18-24 h, at 10 µM, stronger effect = lower value
[3] = SK-BR-3 cell growth inhibitors, pilot screen, 24 h, human (AID 572;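 active = viability at or below 10% of carrier control in both of two separate runs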;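 note: compound exposure lasted between 18 and 24 h rather than exactly 24 h; 100% = carrier-treated control wells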); settings: SK-BR-3 viability, CellTiter-Glo luminescence, at 10 µM, stronger effect = lower value
[4] = HUVEC growth inhibition – cell-based, human, primary screen (AID 575;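 active = viability at or below 30% in both replicate assays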;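 note: 100% = median of untreated cell wells with 0.1% DMSO on each plate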); settings: HUVEC proliferation, CellTiter-Glo luminescence, 72 h; at 10 µM; stronger effect = lower value
Summary of the method: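 System – primary HUVEC, no more than 12 passages · Medium – Low-serum (2% FBS) EBM, supplemented · Times – 72 h exposure, 37 °C, 5% CO2, 30 min RT equilibration · Measured by – luminescent ATP assay · Read-out – % viability relative to median vehicle-well signal on each plate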

[5] = growth inhibitors of H69AR lung tumor, primary screen, human, duplicate replicates (AID 580;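 active = viability at or under a set limit in both replicates, limit being median viability minus 3 SD, cut at about 48% in these data, passing the limit was not always enough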;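 note: 100% = mean luminescence of untreated wells and 0% = no signal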); settings: H69AR lung tumor cells viability, ATP luminescence, 72 h; at 10 µM; stronger effect = lower value
[6] = reversal of MRP1-mediated doxorubicin resistance, pilot screen, H69AR cells, doxorubicin co-treatment (AID 601;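 active = viability loss from added drug above about 55%, and viability with drug at most 40%, in both replicates, limit read from the data, passing the limit was not always enough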); settings: CellTiter-Glo, 72 h, at 10 µM; for differential viability (reversal): stronger effect = higher value
[7] = 384-well plate pilot, post-Golgi transport modulator project, inhibition of yeast transport mutant growth (AID 636; in the data active = inhibition above about 31%); settings: absorbance 615 nm, about 18 h, stronger effect = higher value
[8] = growth suppression of yeast trafficking mutant, preliminary HTS, modulators of trafficking downstream of Golgi apparatus project, 1536-format plate, OD 615 nm (AID 637; in the data active = inhibition above about 30%); settings: yeast transport mutant growth, absorbance 615 nm, 18 h; stronger effect = higher value
[9] = H69AR cells + 2 uM doxorubicin, measured here: viability with 2 uM doxorubicin, stronger effect = lower value
[10] = H69AR cells, compound alone cytotoxicity

Receptor tyrosine-protein kinase erbB-2 (Homo sapiens), sequence (P04626 whole entry, looked up): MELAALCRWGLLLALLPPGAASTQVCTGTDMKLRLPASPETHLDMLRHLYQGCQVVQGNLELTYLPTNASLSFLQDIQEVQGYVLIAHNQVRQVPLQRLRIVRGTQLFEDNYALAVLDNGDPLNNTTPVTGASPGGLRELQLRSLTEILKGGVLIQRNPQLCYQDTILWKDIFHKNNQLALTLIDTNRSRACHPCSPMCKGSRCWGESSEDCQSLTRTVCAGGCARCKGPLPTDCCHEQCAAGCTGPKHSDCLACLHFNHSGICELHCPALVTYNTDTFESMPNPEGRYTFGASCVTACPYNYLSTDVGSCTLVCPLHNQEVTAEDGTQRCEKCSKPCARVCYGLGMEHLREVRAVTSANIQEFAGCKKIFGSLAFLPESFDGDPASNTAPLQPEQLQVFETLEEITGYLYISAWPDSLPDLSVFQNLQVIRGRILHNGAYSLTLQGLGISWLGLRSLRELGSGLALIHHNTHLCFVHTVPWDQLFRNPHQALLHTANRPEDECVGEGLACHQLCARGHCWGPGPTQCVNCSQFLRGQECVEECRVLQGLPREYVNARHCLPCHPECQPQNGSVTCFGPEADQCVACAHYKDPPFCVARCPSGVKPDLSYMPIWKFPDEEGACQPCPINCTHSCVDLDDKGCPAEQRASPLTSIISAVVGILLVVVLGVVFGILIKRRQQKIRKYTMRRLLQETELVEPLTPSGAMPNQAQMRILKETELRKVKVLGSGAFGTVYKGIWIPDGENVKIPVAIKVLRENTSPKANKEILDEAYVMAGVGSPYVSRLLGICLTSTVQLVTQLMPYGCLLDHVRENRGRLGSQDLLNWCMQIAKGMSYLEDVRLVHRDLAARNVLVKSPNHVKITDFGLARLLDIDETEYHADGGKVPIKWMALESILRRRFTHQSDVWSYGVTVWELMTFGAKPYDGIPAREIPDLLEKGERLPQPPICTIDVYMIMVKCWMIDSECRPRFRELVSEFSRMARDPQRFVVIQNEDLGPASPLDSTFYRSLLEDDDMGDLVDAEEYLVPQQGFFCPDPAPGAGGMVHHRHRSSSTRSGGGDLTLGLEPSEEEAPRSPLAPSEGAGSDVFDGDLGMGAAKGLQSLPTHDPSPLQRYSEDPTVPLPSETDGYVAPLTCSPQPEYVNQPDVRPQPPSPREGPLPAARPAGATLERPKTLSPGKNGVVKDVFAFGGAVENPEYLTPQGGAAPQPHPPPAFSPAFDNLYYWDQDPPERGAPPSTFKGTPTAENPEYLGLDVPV

## COC(=O)c1ccnc(/C=N/O)c1
[1]
  viability: 95%
[2]
  Her2 level: 76% (inactive)
[3]
  viability: 95% (inactive)
[4]
  viability: 99.8% (inactive)
[5]
  viability: 88.1% (inactive)
[6]; H69AR cells + 2 uM doxorubicin
  differential viability (reversal): 7.13% (inactive)
[6]; [9]
  viability: 81%
[6]; [10]
  viability: 88.1%
[7]
  inhibition: -3.92% (inactive)
[8]
  inhibition: 2.7% (inactive)

## COc1ccccc1N1CCN(C/C(O)=C(\C#N)c2nc(-c3ccccc3)cs2)CC1
[1]
  viability: 94%
[2]
  Her2 level: 108% (inactive)
[3]
  viability: 94% (inactive)
[4]
  viability: 84.1% (inactive)
[5]
  viability: 90.8% (inactive)
[6]; H69AR cells + 2 uM doxorubicin
  differential viability (reversal): -6.43% (inactive)
[6]; [9]
  viability: 97.2%
[6]; [10]
  viability: 90.8%
[7]
  inhibition: 0.55% (inactive)
[8]
  inhibition: 12.5% (inactive)

## CC1(C)CC(=O)c2cnc(NC(=O)CSc3nc4ccccc4o3)nc2C1
[1]
  viability: 96%
[2]
  Her2 level: 98.5% (inactive)
[3]
  viability: 96% (inactive)
[4]
  viability: 81.4% (inactive)
[5]
  viability: 105% (inactive)
[6]; H69AR cells + 2 uM doxorubicin
  differential viability (reversal): 9.52% (inactive)
[6]; [9]
  viability: 95.7%
[6]; [10]
  viability: 105%
[7]
  inhibition: -4.46% (inactive)
[8]
  inhibition: 0.83% (inactive)

## COc1ccc(-c2c3c(=O)n(C)c(=O)n(C)c3cn2-c2cccc(OC)c2)cc1
[1]
  viability: 105%
[2]
  Her2 level: 97% (inactive)
[3]
  viability: 105% (inactive)
[4]
  viability: 95.9% (inactive)
[5]
  viability: 89.7% (inactive)
[6]; H69AR cells + 2 uM doxorubicin
  differential viability (reversal): -3.48% (inactive)
[6]; [9]
  viability: 93.2%
[6]; [10]
  viability: 89.7%
[7]
  inhibition: 0.39% (inactive)
[8]
  inhibition: -6.03% (inactive)

## O=C1NCCCc2c1no[n+]2[O-]
[1]
  viability: 100%
[2]
  Her2 level: 103% (inactive)
[3]
  viability: 100% (inactive)
[4]
  viability: 84.1% (inactive)
[5]
  viability: 104% (inactive)
[6]; H69AR cells + 2 uM doxorubicin
  differential viability (reversal): 4.5% (inactive)
[6]; [9]
  viability: 99.2%
[6]; [10]
  viability: 104%
[7]
  inhibition: -0.13% (inactive)
[8]
  inhibition: -3.71% (inactive)

## CCOC(=O)CSC1=C(C#N)C(c2ccc(Cl)cc2)C(C(=O)OC)C(=O)N1 (stereo not given)
[1]
  viability: 104%
[2]
  Her2 level: 143% (inactive)
[3]
  viability: 104% (inactive)
[4]
  viability: 85.4% (inactive)
[5]
  viability: 88.5% (inactive)
[6]; H69AR cells + 2 uM doxorubicin
  differential viability (reversal): 0.1% (inactive)
[6]; [9]
  viability: 88.4%
[6]; [10]
  viability: 88.5%
[7]
  inhibition: -4.74% (inactive)
[8]
  inhibition: 4.83% (inactive)

## Cc1cccc(N(C)C(=O)c2cc3cc4ccc(C)cc4nc3o2)c1
[1]
  viability: 89%
[2]
  Her2 level: 73.5% (inactive)
[3]
  viability: 89% (inactive)
[4]
  viability: 57.1% (inactive)
[5]
  viability: 12% (active)
[6]; H69AR cells + 2 uM doxorubicin
  differential viability (reversal): -36.7% (inactive)
[6]; [9]
  viability: 48.8%
[6]; [10]
  viability: 12%
[7]
  inhibition: -4% (inactive)
[8]
  inhibition: -4.26% (inactive)

## CCC(C)NC(=O)CCNS(=O)(=O)c1ccc(Br)cc1 (stereo not given)
[1]
  viability: 95.5%
[2]
  Her2 level: 73% (inactive)
[3]
  viability: 95.5% (inactive)
[4]
  viability: 99.2% (inactive)
[5]
  viability: 98.5% (inactive)
[6]; H69AR cells + 2 uM doxorubicin
  differential viability (reversal): 2.66% (inactive)
[6]; [9]
  viability: 95.8%
[6]; [10]
  viability: 98.5%
[7]
  inhibition: -4.74% (inactive)
[8]
  inhibition: -1.67% (inactive)

## CCOc1cc(NC(=O)c2ccccn2)c(OCC)cc1NC(=O)CC(C)C
[1]
  viability: 74%
[2]
  Her2 level: 102% (inactive)
[3]
  viability: 74% (inactive)
[4]
  viability: 63.1% (inactive)
[5]
  viability: 89% (inactive)
[6]; H69AR cells + 2 uM doxorubicin
  differential viability (reversal): -6.29% (inactive)
[6]; [9]
  viability: 95.2%
[6]; [10]
  viability: 89%
[7]
  inhibition: 1.2% (inactive)
[8]
  inhibition: -6.23% (inactive)

## COCCCn1c(SCC(=O)N2CCc3ccccc32)nnc1-c1ccoc1C
[1]
  viability: 108%
[2]
  Her2 level: 80% (inactive)
[3]
  viability: 108% (inactive)
[4]
  viability: 93.8% (inactive)
[5]
  viability: 98.4% (inactive)
[6]; H69AR cells + 2 uM doxorubicin
  differential viability (reversal): 2.4% (inactive)
[6]; [9]
  viability: 96%
[6]; [10]
  viability: 98.4%
[7]
  inhibition: -4.67% (inactive)
[8]
  inhibition: 0.65% (inactive)

## O=C1CN(C(=O)COC(=O)C23CC4CC(CC(O)(C4)C2)C3)c2ccccc2N1
[1]
  viability: 115%
[2]
  Her2 level: 85.5% (inactive)
[3]
  viability: 115% (inactive)
[4]
  viability: 104% (inactive)
[5]
  viability: 96.6% (inactive)
[6]; H69AR cells + 2 uM doxorubicin
  differential viability (reversal): 10.6% (inactive)
[6]; [9]
  viability: 86.1%
[6]; [10]
  viability: 96.6%
[7]
  inhibition: -7.97% (inactive)
[8]
  inhibition: 3.65% (inactive)

## COC(=O)c1ccc(Oc2nc(NC(C)C)nc(N(C)C)n2)cc1
[1]
  viability: 102%
[2]
  Her2 level: 91.5% (inactive)
[3]
  viability: 102% (inactive)
[4]
  viability: 97.2% (inactive)
[5]
  viability: 89.5% (inactive)
[6]; H69AR cells + 2 uM doxorubicin
  differential viability (reversal): -7.6% (inactive)
[6]; [9]
  viability: 97.1%
[6]; [10]
  viability: 89.5%
[7]
  inhibition: -5.14% (inactive)
[8]
  inhibition: -2.46% (inactive)

## Cc1onc(-c2ccccc2)c1C(=O)N1CCN(C(=O)c2ccco2)CC1
[1]
  viability: 98%
[2]
  Her2 level: 98.5% (inactive)
[3]
  viability: 98% (inactive)
[4]
  viability: 101% (inactive)
[5]
  viability: 88.4% (inactive)
[6]; H69AR cells + 2 uM doxorubicin
  differential viability (reversal): -2.1% (inactive)
[6]; [9]
  viability: 90.5%
[6]; [10]
  viability: 88.4%
[7]
  inhibition: -6.67% (inactive)
[8]
  inhibition: 5.32% (inactive)

## O=c1c(-c2ccc(F)cc2)coc2c3c(ccc12)OCCO3
[1]
  viability: 100%
[2]
  Her2 level: 78.5% (inactive)
[3]
  viability: 100% (inactive)
[4]
  viability: 120% (inactive)
[5]
  viability: 107% (inactive)
[6]; H69AR cells + 2 uM doxorubicin
  differential viability (reversal): 20% (inactive)
[6]; [9]
  viability: 86.7%
[6]; [10]
  viability: 107%
[7]
  inhibition: 0.13% (inactive)
[8]
  inhibition: -6.73% (inactive)

## CCN(CC)C(=O)C1=C(C)NC(=O)NC1c1c(F)cccc1Cl (stereo not given)
[1]
  viability: 108%
[2]
  Her2 level: 108% (inactive)
[3]
  viability: 108% (inactive)
[4]
  viability: 96.8% (inactive)
[5]
  viability: 101% (inactive)
[6]; H69AR cells + 2 uM doxorubicin
  differential viability (reversal): 13.7% (inactive)
[6]; [9]
  viability: 87.2%
[6]; [10]
  viability: 101%
[7]
  inhibition: -3.82% (inactive)
[8]
  inhibition: 4.92% (inactive)

## O=C(NC1CCCCC1)C(c1ccco1)N(Cc1cccnc1)C(=O)C1COc2ccccc2O1 (stereo not given)
[1]
  viability: 100%
[2]
  Her2 level: 84.5% (inactive)
[3]
  viability: 100% (inactive)
[4]
  viability: 91.4% (inactive)
[5]
  viability: 81.1% (inactive)
[6]; H69AR cells + 2 uM doxorubicin
  differential viability (reversal): -7.03% (inactive)
[6]; [9]
  viability: 88.1%
[6]; [10]
  viability: 81.1%
[7]
  inhibition: -2.24% (inactive)
[8]
  inhibition: 2.13% (inactive)
